Assay results taken from ChEMBL document CHEMBL2311257, “Synthesis and antioxidant activity of thymol and carvacrol based Schiff bases” (Bioorg Med Chem Lett, 2013).
Values after ≈ are worked out from the molar mass of the structure shown.

Assays:
Assay type in all cases: functional
[1] = system: Radical scavenging activity; test: Antioxidant activity assessed as DPPH radical scavenging activity in ethanol solution at 100 ug/mL
How it was run: (§1)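 Compound dissolved in ethanol, then ethanolic DPPH added. Incubated 30 min in the dark. DPPH decrease read as absorbance at 517 nm against an ethanol blank, with ascorbic acid as reference. % activity = [(A0 − Ai)/A0] × 100, where A0 is absorbance without compound and Ai with compound. IC50 taken from activity across concentrations.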

[2] = system: Radical scavenging activity; test: Antioxidant activity assessed as DPPH radical scavenging activity in ethanol solution at 50 ug/mL; how it was run: as §1
[3] = system: Radical scavenging activity; test: Antioxidant activity assessed as DPPH radical scavenging activity in ethanol solution at 5 ug/mL; how it was run: as §1
[4] = system: Radical scavenging activity; test: Antioxidant activity assessed as DPPH radical scavenging activity in ethanol solution at 10 ug/mL; how it was run: as §1
[5] = system: Radical scavenging activity; test: Antioxidant activity assessed as DPPH radical scavenging activity in ethanol solution; how it was run: as §1
[6] = system: Radical scavenging activity; test: Antioxidant activity assessed as DPPH radical scavenging activity in ethanol solution at 25 ug/mL; how it was run: as §1

IC50 [5]	SMILES	Activity [1]	Activity [2]	Activity [3]	Activity [4]	Activity [6]
25.59 µg/mL (≈ 94.3 µM)	Cc1cc(O)c(C(C)C)cc1/N=C/c1ccc(F)cc1	79.2%	73.2%	21.7%	44.1%	62.9%
26.96 µg/mL (≈ 94.5 µM)	Cc1cc(O)c(C(C)(C)C)cc1/N=C/c1ccc(F)cc1	75.3%	72%	28.5%	41.8%	57%
21.62 µg/mL (≈ 76.8 µM)	CCc1ccc(/C=N/c2cc(C(C)C)c(O)cc2C)cc1	77%	72.4%	28.8%	43%	64.7%
37.8 µg/mL (≈ 149 µM)	Cc1cc(O)c(C(C)C)cc1/N=C/c1cccnc1	79%	68.2%	16.5%	38.9%	48%
22.03 µg/mL (≈ 74.6 µM)	CCCc1ccc(/C=N/c2cc(C)c(O)cc2C(C)C)cc1	84.7%	76.6%	23.9%	44.6%	63.9%
24.32 µg/mL (≈ 86.4 µM)	Cc1ccc(/C=N/c2cc(C(C)(C)C)c(O)cc2C)cc1	75.7%	69.6%	27.2%	48.4%	57.7%
11.66 µg/mL (≈ 66.2 µM)	O=C1O[C@H]([C@@H](O)CO)C(O)=C1O [ASCORBIC ACID]	95.6%	94.4%	18.9%	45%	85%
32.76 µg/mL (≈ 129 µM)	Cc1cc(/N=C/c2cccnc2)c(C(C)C)cc1O	73.8%	71.1%	21.8%	34.2%	61.9%
32.52 µg/mL (≈ 120 µM)	Cc1cc(/N=C/c2ccc(F)cc2)c(C(C)C)cc1O	73.7%	66.3%	22.5%	41.1%	58.8%
21.12 µg/mL (≈ 68.2 µM)	CCCc1ccc(/C=N/c2cc(C(C)(C)C)c(O)cc2C)cc1	84%	70.8%	28.6%	45.8%	62.9%
11.95 µg/mL (≈ 40.2 µM)	Cc1cc(O)c(C(C)C)cc1/N=C/c1ccc2c(c1)OCO2	89.5%	82.5%	27.3%	48%	74.5%
167.57 µg/mL (≈ 1120 µM)	Cc1ccc(C(C)C)c(O)c1 [THYMOL]	29.5%	21.3%	3.07%	5.49%	14.7%
131.24 µg/mL (≈ 874 µM)	Cc1ccc(C(C)C)cc1O [CARVACROL]	37.4%	27.4%	5.17%	9.91%	18.4%
22.05 µg/mL (≈ 66.4 µM)	Cc1cc(O)c(C(C)C)cc1/N=C/c1ccc(Br)cc1	80.9%	72.5%	27.7%	46.9%	60%
18.55 µg/mL (≈ 73.2 µM)	Cc1cc(O)c(C(C)C)cc1/N=C/c1ccccc1	83.8%	77.9%	31.6%	45.2%	60.6%
51.92 µg/mL (≈ 174 µM)	Cc1cc(/N=C/c2ccc([N+](=O)[O-])cc2)c(C(C)C)cc1O	68.6%	55.8%	17.1%	32%	43%
23.77 µg/mL (≈ 71.5 µM)	Cc1cc(/N=C/c2ccc(Br)cc2)c(C(C)C)cc1O	79.9%	64.5%	28.8%	45.4%	63.1%
173.95 µg/mL (≈ 1060 µM)	Cc1ccc(C(C)(C)C)c(O)c1	28.6%	19.6%	3.29%	4.69%	11.3%
16.58 µg/mL (≈ 55.8 µM)	Cc1cc(/N=C/c2ccc3c(c2)OCO3)c(C(C)C)cc1O	88.8%	77.5%	28.8%	45.4%	68.6%
18.37 µg/mL (≈ 59.4 µM)	Cc1cc(O)c(C(C)C)cc1/N=C/c1ccc(C(C)(C)C)cc1	83.8%	73.5%	23.6%	51.6%	66.2%
24.4 µg/mL (≈ 95.9 µM)	Cc1cc(/N=C/c2ccccn2)c(C(C)C)cc1O	78.1%	75.5%	23.4%	41.2%	65.2%
24.29 µg/mL (≈ 84.4 µM)	Cc1cc(/N=C/c2ccc(Cl)cc2)c(C(C)C)cc1O	75.6%	68%	27.8%	47.3%	59.6%

IC50 [5]	SMILES	Activity [1]	Activity [2]	Activity [3]	Activity [4]	Activity [6]
13.64 µg/mL (≈ 43.8 µM)	Cc1cc(O)c(C(C)(C)C)cc1/N=C/c1ccc2c(c1)OCO2	89.3%	87.5%	25.1%	49.8%	68.5%
24.11 µg/mL (≈ 83.8 µM)	Cc1cc(O)c(C(C)C)cc1/N=C/c1ccc(Cl)cc1	79.8%	74.1%	22.4%	44.7%	63.8%
22.2 µg/mL (≈ 73.6 µM)	Cc1cc(O)c(C(C)(C)C)cc1/N=C/c1ccc(Cl)cc1	79.8%	73.9%	29.7%	42.6%	61.5%
20.16 µg/mL (≈ 68.2 µM)	CCCc1ccc(/C=N/c2cc(C(C)C)c(O)cc2C)cc1	72.5%	69.2%	25.1%	50.7%	65.5%
63.03 µg/mL (≈ 211 µM)	Cc1cc(O)c(C(C)C)cc1/N=C/c1ccc([N+](=O)[O-])cc1	65.3%	50.9%	10.3%	17.6%	36.2%
19.42 µg/mL (≈ 62.8 µM)	Cc1cc(O)c(C(C)(C)C)cc1/N=C/c1ccc(C(C)C)cc1	86.4%	74%	28.7%	45.9%	64%
22.26 µg/mL (≈ 87.9 µM)	Cc1cc(/N=C/c2ccccc2)c(C(C)C)cc1O	82.5%	75%	24.6%	45.4%	63.1%
23.86 µg/mL (≈ 93.8 µM)	Cc1cc(O)c(C(C)C)cc1/N=C/c1ccccn1	92.8%	74.6%	25.5%	43.6%	58.4%
22.27 µg/mL (≈ 83 µM)	Cc1cc(O)c(C(C)(C)C)cc1/N=C/c1ccccn1	91.7%	80.7%	22.4%	44.7%	61%
18.66 µg/mL (≈ 63.2 µM)	Cc1cc(O)c(C(C)C)cc1/N=C/c1ccc(C(C)C)cc1	82.6%	70.5%	24.5%	50.8%	67.5%
25.34 µg/mL (≈ 90.1 µM)	CCc1ccc(/C=N/c2cc(C)c(O)cc2C(C)C)cc1	82.3%	75.2%	23.4%	42.1%	61.3%
21.89 µg/mL (≈ 81.9 µM)	Cc1ccc(/C=N/c2cc(C(C)C)c(O)cc2C)cc1	75.1%	71.4%	27.3%	45%	64.7%
18.6 µg/mL (≈ 69.6 µM)	Cc1cc(O)c(C(C)(C)C)cc1/N=C/c1ccccc1	87%	75.7%	28%	49.6%	61.1%
20.36 µg/mL (≈ 58.8 µM)	Cc1cc(O)c(C(C)(C)C)cc1/N=C/c1ccc(Br)cc1	81.1%	74.2%	32.8%	43.9%	59.4%
25.58 µg/mL (≈ 95.7 µM)	Cc1ccc(/C=N/c2cc(C)c(O)cc2C(C)C)cc1	81.3%	73.4%	22.1%	44.9%	60.7%
21.08 µg/mL (≈ 71.4 µM)	Cc1cc(/N=C/c2ccc(C(C)C)cc2)c(C(C)C)cc1O	78%	72.4%	25.8%	49.5%	61.7%
34.03 µg/mL (≈ 127 µM)	Cc1cc(O)c(C(C)(C)C)cc1/N=C/c1cccnc1	78.3%	70.3%	20.1%	37.6%	54.5%
24.04 µg/mL (≈ 81.4 µM)	CCc1ccc(/C=N/c2cc(C(C)(C)C)c(O)cc2C)cc1	80.9%	72.4%	27.1%	47.2%	56.3%
21.89 µg/mL (≈ 70.7 µM)	Cc1cc(/N=C/c2ccc(C(C)(C)C)cc2)c(C(C)C)cc1O	79.2%	70.2%	25%	49.9%	62.1%
20.05 µg/mL (≈ 62 µM)	Cc1cc(O)c(C(C)(C)C)cc1/N=C/c1ccc(C(C)(C)C)cc1	86.7%	73%	27.5%	45.6%	65.2%
47.39 µg/mL (≈ 152 µM)	Cc1cc(O)c(C(C)(C)C)cc1/N=C/c1ccc([N+](=O)[O-])cc1	73%	62.4%	16.8%	26%	45.3%
